Screening data: PubChem BioAssay, several laboratories
CYP2C9 act: CYP2C9 (human) activation | P11712 | recombinant CYP2C9, luciferin-H conversion, luminescence; stronger effect = higher value; factor 1 = untreated enzyme, 0 = blocked | activation factor at 5 µM | hit rate 1.4% among 96,000;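 active = activation factor of 2 or more for CYP2C9 at a 5 µM dose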;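 note: 0 = sulfaphenazole-blocked wells and 1 = vehicle-only wells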
tolC growth inh: growth inhibitors of E. coli BW25113 tolC mutant. OD615. growth inhibition, % at 10 µM (by protocol). hit rate 2.2% among 65,000;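 active = growth inhibition at or above a cutoff equal to the mean over every tested compound plus 3 SD, cut at about 60% in these data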;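 note: growth measured after 20 h incubation at 37 °C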
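Test system: tolC-deleted E. coli BW25113; medium: LB with kanamycin 50 µg/mL; compound: single-point testing at 10 µM; incubation: 20 h compound exposure of bacteria at 37 °C; signal: OD at 615 nm; evaluation: growth inhibition in percent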
CYP2C19 inh: human CYP2C19 inhibition; CYP2C19 Supersomes, luciferin-H EGE luminescence, 30 min; inhibition, % at 5 µM; hit rate 21% among 96,000;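 active = CYP2C19 inhibition above a set limit at 5 µM in the primary screen, cut at about 50% in these data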;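 note: plate controls were negative control wells for no effect and 2.5 mM tranylcypromine positive control for full effect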
Target sequence (P33261 whole entry, looked up): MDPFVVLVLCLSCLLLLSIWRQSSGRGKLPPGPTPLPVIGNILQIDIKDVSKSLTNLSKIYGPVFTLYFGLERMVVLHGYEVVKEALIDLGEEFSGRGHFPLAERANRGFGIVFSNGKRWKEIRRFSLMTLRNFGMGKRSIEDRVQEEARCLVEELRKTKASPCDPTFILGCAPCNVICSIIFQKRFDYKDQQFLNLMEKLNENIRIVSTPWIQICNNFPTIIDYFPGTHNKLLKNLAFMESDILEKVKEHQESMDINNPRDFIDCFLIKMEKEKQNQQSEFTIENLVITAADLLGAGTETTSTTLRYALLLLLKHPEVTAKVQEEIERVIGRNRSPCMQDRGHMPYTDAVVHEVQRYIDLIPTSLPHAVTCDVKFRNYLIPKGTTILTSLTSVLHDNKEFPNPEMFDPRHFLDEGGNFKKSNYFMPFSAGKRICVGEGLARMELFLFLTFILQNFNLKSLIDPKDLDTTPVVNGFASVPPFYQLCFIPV
CYP2C19 activ: increases human CYP2C19 enzyme activity. P33261. recombinant CYP2C19, luciferin-H EGE luminescence; stronger effect = higher value; 0 = fully inhibited enzyme, 1 = untreated enzyme. activation factor at 5 µM. 96,000 tested, under 10 active;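 active = activation factor of at least 2 at 5 µM in the primary screen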;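 note: 0 = wells with 2.5 mM tranylcypromine and 1 = vehicle-only wells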
CYP2C9 inhib: human CYP2C9 inhibition; P11712; hit rate 20% among 96,000; CYP2C9 Supersomes, luciferin-H conversion, luminescence; inhibition, % at 5 µM;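 active = blocking of liver enzyme CYP2C9 beyond about 50% at 5 µM, limit read from the data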
E coli WT exp: blocks growth of wild type E. coli BW25113; OD600 absorbance; growth inhibition, % at 100 µM; hit rate 0.15% among 98,000;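 active = growth inhibition above about 50% at one test dose, limit read from the data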;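 note: growth measured after 20 h incubation at 37 °C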
The depositor's hits bear a star. Only some compounds are listed: those with a hit (about 29% of all), similar ones and a draw of the others.

For Cc1ccc(CCNC(=O)C2CCCN(S(=O)(=O)c3c(C)noc3/C=C/N(C)C)C2)cc1 (stereo not drawn) the results were CYP2C9 act 0.3, tolC growth inh 3.9, CYP2C19 inh 39.0, CYP2C19 activ 0.6, CYP2C9 inhib 69.0* and E coli WT exp 6.0.
Screening Cc1cccc2nc(C(F)(F)F)nc(=O)n12 returned CYP2C9 act 0.9, tolC growth inh -4.6, CYP2C19 inh 6.7, CYP2C19 activ 0.9, CYP2C9 inhib 7.5 and E coli WT exp 2.0.
Screening CCOc1cc(NC(=O)c2ccccn2)c(OCC)cc1NC(=O)CC(C)C returned CYP2C9 act 0.6, tolC growth inh -13.7, CYP2C19 inh 32.3, CYP2C19 activ 0.7, CYP2C9 inhib 44.5 and E coli WT exp 8.0.
`CNC(=O)c1cc2cc(OC)ccc2n1CCN(C)C` gave CYP2C9 act 1, tolC growth inh -4.7, CYP2C19 inh 62.8*, CYP2C19 activ 0.4, CYP2C9 inhib -4.0 and E coli WT exp 2.0.
CCOc1ccc(-c2cn[nH]c2N)cc1 was read as CYP2C9 act 1, CYP2C19 inh 1.6, CYP2C19 activ 1, CYP2C9 inhib -3.6 and E coli WT exp 7.0.
CCOC(=O)c1c(NC(=O)CSc2nnnn2C)sc(C)c1C was read as CYP2C9 act 0.7, tolC growth inh 20.1, CYP2C19 inh 25.2, CYP2C19 activ 0.7, CYP2C9 inhib 27.6 and E coli WT exp -7.0.
C/C(=N\NS(=O)(=O)c1ccc(Cl)cc1)c1ccc(O)cc1 was read as CYP2C9 act 0.2, CYP2C19 inh 83.0*, CYP2C19 activ 0.2, CYP2C9 inhib 77.5* and E coli WT exp 3.0.
For O=C1CN(C(=O)CSc2nncn2-c2ccccc2)c2ccccc2N1 the results were CYP2C9 act 1.1, tolC growth inh -11.5, CYP2C19 inh -8.2, CYP2C19 activ 1.1, CYP2C9 inhib -5.3 and E coli WT exp 3.0.
CSc1nc2c(c(=O)[nH]1)C(c1cccs1)C1=C(CCCC1=O)N2 (stereo not drawn) was read as CYP2C9 act 0.8, tolC growth inh 3.6, CYP2C19 inh 2.6, CYP2C19 activ 1, CYP2C9 inhib 19.8 and E coli WT exp -3.0.
`COc1cc(OC)cc(C(=O)n2cnnc2N)c1` gave CYP2C9 act 1, CYP2C19 inh 10.6, CYP2C19 activ 0.9, CYP2C9 inhib 3.2 and E coli WT exp 3.0.
Screening CCOC(=O)C1=C(C)N(CCO)C(=O)NC1c1cccc(O)c1 (stereo not drawn) returned CYP2C9 act 1.1, tolC growth inh -10.5, CYP2C19 inh -14.1, CYP2C19 activ 1.1, CYP2C9 inhib -6.1 and E coli WT exp -3.0.
Cc1cc(C)cc(N2C(=O)CC(Sc3nnnn3-c3ccccc3)C2=O)c1 (stereo not drawn) was read as CYP2C9 act 1.5, CYP2C19 inh 54.1*, CYP2C19 activ 0.5, CYP2C9 inhib -48.9 and E coli WT exp -5.0.
`O=C(Oc1oc(-c2ccco2)nc1C=Nc1ccc(Cl)cc1)c1ccco1` gave CYP2C9 act 0.9, CYP2C19 inh -5.6, CYP2C19 activ 1.1, CYP2C9 inhib 10.3 and E coli WT exp 0.0.
For COc1ccc(NC(=O)c2cccnc2)c(OC)c1 the results were CYP2C9 act 0.9, tolC growth inh -12.7, CYP2C19 inh 34.8, CYP2C19 activ 0.7, CYP2C9 inhib 14.3 and E coli WT exp 4.0.
CCOC(=O)c1sc(NC(=O)CSc2nnc(-c3ccco3)n2CC)c(C(=O)OCC)c1C was read as CYP2C9 act 0, tolC growth inh 30.7, CYP2C19 inh 8.9, CYP2C19 activ 0.9, CYP2C9 inhib 96.3* and E coli WT exp -21.0.
Nc1cc2c(cc1C(=O)c1ccccc1)OCCO2 was read as CYP2C9 act 0.7, CYP2C19 inh 50.7*, CYP2C19 activ 0.5, CYP2C9 inhib 28.9 and E coli WT exp 7.0.
Cc1ccc(CC(=O)Nc2ccccc2N2CCOCC2)cc1C was read as CYP2C9 act 0.2, CYP2C19 inh 39.7, CYP2C19 activ 0.6, CYP2C9 inhib 83.2* and E coli WT exp -1.0.
For CCN1C(=O)c2ccc(C(=O)Nc3nccs3)cc2C1=O the results were CYP2C9 act 0.8, tolC growth inh 16.6, CYP2C19 inh -3.5, CYP2C19 activ 1, CYP2C9 inhib 20.6 and E coli WT exp 6.0.
For O=C1CCCCCN1C(=O)c1cccc(C(=O)N2CCCCCC2=O)c1 the results were CYP2C9 act 1, tolC growth inh -5.9, CYP2C19 inh 11.3, CYP2C19 activ 0.9, CYP2C9 inhib 0.0 and E coli WT exp 6.0.
For CCC(=O)NCCCCNC(=O)CC the results were CYP2C9 act 1.1, tolC growth inh 0.6, CYP2C19 inh -12.1, CYP2C19 activ 1.1, CYP2C9 inhib -7.9 and E coli WT exp -3.0.
Cn1c(SCc2ccccc2)nnc1-c1ccncc1 was read as CYP2C9 act 0.7, tolC growth inh -9.9, CYP2C19 inh 90.8*, CYP2C19 activ 0.1, CYP2C9 inhib 34.0 and E coli WT exp 0.0.
Screening CN(Cc1nc2ccccc2c(=O)[nH]1)CC(O)COCc1ccco1 (stereo not drawn) returned CYP2C9 act 1.1, tolC growth inh -17.9, CYP2C19 inh 2.6, CYP2C19 activ 1, CYP2C9 inhib -8.2 and E coli WT exp 4.0.
CC1Cc2ccccc2N1C(=O)Cn1cc([N+](=O)[O-])cn1 (stereo not drawn) was read as CYP2C9 act 1, CYP2C19 inh 11.5, CYP2C19 activ 0.9, CYP2C9 inhib 0.6 and E coli WT exp 1.0.
Screening CCOC(=O)c1ccc2c(c1)nc(SCC(=O)c1cc3ccccc3o1)n2CC returned CYP2C9 act 0.2, CYP2C19 inh 41.3, CYP2C19 activ 0.6, CYP2C9 inhib 77.9* and E coli WT exp 5.0.
`CCOc1cccc(NC(=O)C2CC(=O)N(C)C2)c1` (stereo not drawn) gave CYP2C9 act 1.1, tolC growth inh -11.2, CYP2C19 inh -3.9, CYP2C19 activ 1, CYP2C9 inhib -9.9 and E coli WT exp 5.0.
Screening Cc1cc(Cl)ccc1OCc1nc(-c2ccc(O)cc2)n[nH]1 returned CYP2C9 act 0.1, tolC growth inh 29.4, CYP2C19 inh 96.8*, CYP2C19 activ 0, CYP2C9 inhib 93.8* and E coli WT exp 31.0.
`CC(CCc1ccccc1)NC(=O)/C=C/c1ccccc1` (stereo not drawn) gave CYP2C9 act 0.5, CYP2C19 inh 51.7*, CYP2C19 activ 0.5, CYP2C9 inhib 45.9 and E coli WT exp -6.0.
Screening CCc1c(C(=O)O)[nH]c2ccc(Br)cc12 returned CYP2C9 act 0.7, tolC growth inh 9.6, CYP2C19 inh -2.2, CYP2C19 activ 1, CYP2C9 inhib 26.2 and E coli WT exp -1.0.
`CCOCC(=O)Nc1ccc(S(=O)(=O)Nc2ncccn2)cc1` gave CYP2C9 act 0.8, tolC growth inh -9.9, CYP2C19 inh 49.4, CYP2C19 activ 0.5, CYP2C9 inhib 17.5 and E coli WT exp 22.0.
`COC(=O)c1ccccc1OC(=O)c1ccc(Br)o1` gave CYP2C9 act 0.8, tolC growth inh -5.8, CYP2C19 inh 75.5*, CYP2C19 activ 0.2, CYP2C9 inhib 16.4 and E coli WT exp 3.0.
